Test results as given in ChEMBL document CHEMBL1148788 (J Med Chem, 2007).
Activity calls are given as the source filed them. The calls are words filed in the database; no cut-off is given here.

Tests used:
[1] = Displacement of [3H]methyllycaconitine from chimeric alpha-7nAChR Y195F mutant/5HT3A receptor in tsA201 cells; type: cell-based, Homo sapiens
How it was run: (§1)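 tsA-201 cells transiently transfected with 4 µg WT or mutant α7/5-HT3A chimera and assayed 2 days later. Membranes washed twice at 50000g in 50 mM Tris-HCl pH 7.2. Incubated with 0.5 nM [3H]MLA and compound for 2.5 h at room temperature with shaking; nonspecific binding with 5 mM (S)-nicotine. PEI-soaked GF/C filtration, scintillation counting. Ki derived; duplicate, 3–7 experiments.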

[2] = target: T1, 5-hydroxytryptamine receptor 3A (Homo sapiens, UniProt P46098); experiment: Displacement of [3H]GR65630 from human 5HT3A receptor in HEK293 cells; type: cell-based; settings: for pKi: hek293
T1 sequence (P46098 whole entry): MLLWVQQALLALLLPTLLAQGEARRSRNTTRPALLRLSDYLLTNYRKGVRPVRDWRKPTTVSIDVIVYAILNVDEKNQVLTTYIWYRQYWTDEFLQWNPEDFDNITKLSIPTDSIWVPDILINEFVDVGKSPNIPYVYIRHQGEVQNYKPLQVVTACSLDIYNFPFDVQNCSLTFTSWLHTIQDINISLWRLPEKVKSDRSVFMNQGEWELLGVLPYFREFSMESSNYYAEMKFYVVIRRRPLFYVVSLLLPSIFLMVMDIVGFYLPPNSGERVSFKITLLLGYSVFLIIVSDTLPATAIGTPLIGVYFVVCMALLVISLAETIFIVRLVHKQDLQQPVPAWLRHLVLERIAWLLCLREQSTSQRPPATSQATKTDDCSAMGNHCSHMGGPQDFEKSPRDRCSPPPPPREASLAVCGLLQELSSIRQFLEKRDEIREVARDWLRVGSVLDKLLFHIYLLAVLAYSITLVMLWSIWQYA

[3] = Displacement of [3H]methyllycaconitine from chimeric alpha7nAChR K145A mutant/5HT3A receptor in tsA201 cells; type: cell-based, Homo sapiens; how it was run: as §1
[4] = target: T2, Glycine receptor subunit alpha-1 (Homo sapiens, UniProt P23415); experiment: Antagonist activity at human glycine alpha-1 receptor in HEK293 cells by FMP assay; type: functional, cell-based; settings: for pIC50: hek293
T2 sequence (P23415 whole entry): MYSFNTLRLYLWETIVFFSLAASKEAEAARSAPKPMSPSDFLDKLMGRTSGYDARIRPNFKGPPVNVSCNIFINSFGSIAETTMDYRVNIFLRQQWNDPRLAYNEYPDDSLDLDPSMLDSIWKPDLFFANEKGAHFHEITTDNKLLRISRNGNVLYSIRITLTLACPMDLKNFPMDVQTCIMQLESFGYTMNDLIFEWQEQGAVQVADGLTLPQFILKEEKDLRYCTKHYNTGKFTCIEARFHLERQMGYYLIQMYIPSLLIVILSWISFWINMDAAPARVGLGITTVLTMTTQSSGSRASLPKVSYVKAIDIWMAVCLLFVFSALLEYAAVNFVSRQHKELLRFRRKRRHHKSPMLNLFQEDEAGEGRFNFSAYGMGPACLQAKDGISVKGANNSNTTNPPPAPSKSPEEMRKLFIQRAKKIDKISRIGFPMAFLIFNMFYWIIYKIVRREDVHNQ

[5] = Displacement of [3H]methyllycaconitine from chimeric alpha-7nAChR W55A mutant /5HT3A receptor in tsA201 cells; type: cell-based, Homo sapiens; how it was run: as §1
[6] = Displacement of [3H]methyllycaconitine from chimeric alpha7nAChR Y195A mutant/5HT3A receptor in tsA201 cells; type: cell-based, Homo sapiens; how it was run: as §1
tsA201 [7] = experiment: Displacement of [3H]methyllycaconitine from chimeric alpha-7nAChR W55A/Y195A mutant /5HT3A receptor in tsA201 cells; type: cell-based; settings: Homo sapiens; how it was run: as §1
[8] = Displacement of [3H]methyllycaconitine from chimeric alpha7nAChR R79A mutant/5HT3A receptor R79A mutant in tsA201 cells; type: cell-based, Homo sapiens; how it was run: as §1
cells = type: functional, cell-based; settings: Homo sapiens, HEK293
tsA201 [9] = experiment: Displacement of [3H]methyllycaconitine from chimeric alpha-7nAChR Y93A mutant/5HT3A receptor in tsA201 cells; type: cell-based; settings: Homo sapiens; how it was run: as §1
[10] = Displacement of [3H]methyllycaconitine from chimeric alpha-7nAChR N107A mutant/5HT3A receptor in tsA201 cells; type: cell-based, Homo sapiens; how it was run: as §1
[11] = target: T3, Neuronal acetylcholine receptor; alpha3/beta4 (Rattus norvegicus, UniProt P04757+P12392); experiment: Displacement of [3H]epibatidine from recombinant rat alpha-3-beta-4 nAChr in HEK293 cell line; type: cell-based; settings: for pKi: hek293
tsA201 [12] = experiment: Displacement of [3H]methyllycaconitine from chimeric alpha-7nAChR Y188A mutant/5-HT3A receptor in tsA201 cells; type: cell-based; settings: Homo sapiens; how it was run: as §1
[13] = target: Neuronal acetylcholine receptor; alpha4/beta2 (Rattus norvegicus, UniProt P09483+P12390); experiment: Displacement of [3H]epibatidine from rat recombinant alpha-4-beta-2 nAChR in HEK293 cell line; type: cell-based; settings: for pKi: hek293
[14] = target: T4, Neuronal acetylcholine receptor subunit alpha-7 (Homo sapiens, UniProt P36544); experiment: Displacement of [3H]methyllycaconitine from alpha7 nAChR in tsA201 cells co-expressed with Ric3; type: cell-based
Target sequence in this assay (P36544 whole entry): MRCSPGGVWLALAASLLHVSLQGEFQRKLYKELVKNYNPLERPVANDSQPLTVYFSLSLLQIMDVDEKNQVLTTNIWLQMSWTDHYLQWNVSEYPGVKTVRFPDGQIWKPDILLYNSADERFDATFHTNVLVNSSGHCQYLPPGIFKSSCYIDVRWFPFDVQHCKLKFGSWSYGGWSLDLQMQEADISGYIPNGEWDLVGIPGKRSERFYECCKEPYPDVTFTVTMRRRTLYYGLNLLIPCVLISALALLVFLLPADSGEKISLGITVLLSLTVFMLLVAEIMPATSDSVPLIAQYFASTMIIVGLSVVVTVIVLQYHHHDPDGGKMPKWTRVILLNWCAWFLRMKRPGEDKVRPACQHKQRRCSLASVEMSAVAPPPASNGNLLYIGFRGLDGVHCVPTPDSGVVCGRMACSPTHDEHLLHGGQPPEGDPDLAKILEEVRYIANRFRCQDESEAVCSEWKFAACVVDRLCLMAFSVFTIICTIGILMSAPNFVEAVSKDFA

[15] = target: T4, Neuronal acetylcholine receptor subunit alpha-7; experiment: Displacement of [3H]methyllycaconitine from chimeric alpha7nAChR/5HT3A in tsA201 cells; type: cell-based
Target sequence in this assay (P36544 23-502 limits assumed): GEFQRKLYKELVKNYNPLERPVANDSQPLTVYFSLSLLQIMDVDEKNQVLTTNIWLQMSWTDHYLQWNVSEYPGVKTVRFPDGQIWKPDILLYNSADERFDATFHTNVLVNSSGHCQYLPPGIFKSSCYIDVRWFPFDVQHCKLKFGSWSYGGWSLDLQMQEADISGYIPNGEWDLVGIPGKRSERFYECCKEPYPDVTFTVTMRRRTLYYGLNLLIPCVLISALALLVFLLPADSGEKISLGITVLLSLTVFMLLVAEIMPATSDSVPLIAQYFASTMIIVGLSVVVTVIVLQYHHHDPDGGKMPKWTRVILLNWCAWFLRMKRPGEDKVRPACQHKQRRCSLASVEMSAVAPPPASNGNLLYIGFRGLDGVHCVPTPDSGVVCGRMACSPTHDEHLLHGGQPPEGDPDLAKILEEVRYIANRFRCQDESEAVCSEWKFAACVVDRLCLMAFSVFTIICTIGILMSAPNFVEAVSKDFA

[16] = target: T1, 5-hydroxytryptamine receptor 3A; experiment: Antagonist activity at human 5HT3A receptor expressed in HEK293 cells by FMP assay; type: functional, cell-based; settings: for pIC50: hek293; for IC50: read-out: IC50
[17] = Displacement of [3H]methyllycaconitine from chimeric alpha-7nAChR S148A mutant /5HT3A receptor in tsA201 cells; type: cell-based, Homo sapiens; how it was run: as §1
[18] = Displacement of [3H]methyllycaconitine from chimeric alpha-7nAChR K145R mutant /5HT3A receptor in tsA201 cells; type: cell-based, Homo sapiens; how it was run: as §1
[19] = Displacement of [3H]methyllycaconitine from chimeric alpha-7nAChR S150A mutant/5HT3A receptor in tsA201 cells; type: cell-based, Homo sapiens; how it was run: as §1
[20] = Displacement of [3H]methyllycaconitine from chimeric alpha-7nAChR Y168A mutant/5HT3A receptor in tsA201 cells; type: cell-based, Homo sapiens; how it was run: as §1
[21] = Displacement of [3H]methyllycaconitine from chimeric alpha7nAChR W55Y mutant/5HT3A receptor in tsA201 cells; type: cell-based, Homo sapiens; how it was run: as §1
[22] = Displacement of [3H]methyllycaconitine from chimeric alpha-7nAChR D197A mutant/5HT3A receptor in tsA201 cells; type: cell-based, Homo sapiens; how it was run: as §1
[23] = target: Neuronal acetylcholine receptor; alpha4/beta4 (Rattus norvegicus, UniProt P09483+P12392); experiment: Displacement of [3H]epibatidine from recombinant rat alpha-4-beta-4 nAChr in HEK293 cell line; type: cell-based; settings: for pKi: hek293
[24] = target: T3, Neuronal acetylcholine receptor; alpha3/beta4; experiment: Antagonist activity at rat alpha3beta4 nAChR expressed in HEK293 cells by FMP assay; type: functional, cell-based, Homo sapiens
tsA201 [25] = experiment: Displacement of [3H]methyllycaconitine from chimeric alpha-7nAChR W149A mutant/5HT3A receptor in tsA201 cells; type: cell-based; settings: Homo sapiens; how it was run: as §1
[26] = target: T4, Neuronal acetylcholine receptor subunit alpha-7; experiment: Displacement of [3H]methyllycaconitine from human alpha-7 in tsA201 cells coexpressed with 5HT3A receptor; type: cell-based
Target sequence in this assay (P36544 whole entry): as the sequence (P36544 whole entry) above

tsA201 [27] = experiment: Displacement of [3H]methyllycaconitine from chimeric alpha-7nAChR W149Y mutant/5HT3A receptor W149Y mutant in tsA201 cells; type: cell-based; settings: Homo sapiens; how it was run: as §1
[28] = target: T4, Neuronal acetylcholine receptor subunit alpha-7; experiment: Antagonist activity at human alpha-7 nAChR in tsA201 cells coexpressed with Ric3 by FMP assay; type: functional, cell-based
Target sequence in this assay (P36544 whole entry): as above

Sequence of Neuronal acetylcholine receptor; alpha4/beta4 (P09483 whole entry): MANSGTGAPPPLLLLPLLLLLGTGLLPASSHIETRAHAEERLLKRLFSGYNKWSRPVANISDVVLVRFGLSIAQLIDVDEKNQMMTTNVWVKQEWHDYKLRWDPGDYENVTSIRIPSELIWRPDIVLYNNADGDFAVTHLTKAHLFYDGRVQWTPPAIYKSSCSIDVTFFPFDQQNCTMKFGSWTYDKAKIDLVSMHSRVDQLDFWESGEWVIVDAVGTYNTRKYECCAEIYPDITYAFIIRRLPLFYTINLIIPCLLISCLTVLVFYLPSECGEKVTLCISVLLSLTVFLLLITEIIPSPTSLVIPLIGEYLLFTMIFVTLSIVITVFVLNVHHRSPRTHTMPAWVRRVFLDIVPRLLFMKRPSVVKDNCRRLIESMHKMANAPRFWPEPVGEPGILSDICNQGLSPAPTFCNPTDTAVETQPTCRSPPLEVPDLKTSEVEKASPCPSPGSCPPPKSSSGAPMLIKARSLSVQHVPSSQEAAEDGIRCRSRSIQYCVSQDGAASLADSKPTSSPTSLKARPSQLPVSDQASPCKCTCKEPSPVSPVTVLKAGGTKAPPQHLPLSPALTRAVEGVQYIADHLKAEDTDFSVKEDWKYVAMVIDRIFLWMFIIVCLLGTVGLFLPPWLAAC
Sequence of Neuronal acetylcholine receptor; alpha4/beta4 (P12392 whole entry): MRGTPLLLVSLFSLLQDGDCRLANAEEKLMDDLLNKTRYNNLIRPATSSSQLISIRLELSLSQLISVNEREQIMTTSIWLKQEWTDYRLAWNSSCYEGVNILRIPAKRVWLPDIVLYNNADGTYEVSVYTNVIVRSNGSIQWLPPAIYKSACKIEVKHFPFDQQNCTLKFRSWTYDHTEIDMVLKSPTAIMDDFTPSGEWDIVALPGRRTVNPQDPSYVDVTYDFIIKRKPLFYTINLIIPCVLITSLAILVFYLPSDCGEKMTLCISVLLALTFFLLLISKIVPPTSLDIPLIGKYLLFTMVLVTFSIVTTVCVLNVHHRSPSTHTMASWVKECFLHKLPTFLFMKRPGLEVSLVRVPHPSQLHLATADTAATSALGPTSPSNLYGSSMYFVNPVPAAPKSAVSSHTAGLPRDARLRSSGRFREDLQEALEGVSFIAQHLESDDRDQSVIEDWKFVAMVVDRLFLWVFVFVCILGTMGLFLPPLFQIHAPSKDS
Sequence of Neuronal acetylcholine receptor; alpha4/beta2 (P09483 whole entry): as the sequence (P09483 whole entry) above
Sequence of Neuronal acetylcholine receptor; alpha4/beta2 (P12390 whole entry): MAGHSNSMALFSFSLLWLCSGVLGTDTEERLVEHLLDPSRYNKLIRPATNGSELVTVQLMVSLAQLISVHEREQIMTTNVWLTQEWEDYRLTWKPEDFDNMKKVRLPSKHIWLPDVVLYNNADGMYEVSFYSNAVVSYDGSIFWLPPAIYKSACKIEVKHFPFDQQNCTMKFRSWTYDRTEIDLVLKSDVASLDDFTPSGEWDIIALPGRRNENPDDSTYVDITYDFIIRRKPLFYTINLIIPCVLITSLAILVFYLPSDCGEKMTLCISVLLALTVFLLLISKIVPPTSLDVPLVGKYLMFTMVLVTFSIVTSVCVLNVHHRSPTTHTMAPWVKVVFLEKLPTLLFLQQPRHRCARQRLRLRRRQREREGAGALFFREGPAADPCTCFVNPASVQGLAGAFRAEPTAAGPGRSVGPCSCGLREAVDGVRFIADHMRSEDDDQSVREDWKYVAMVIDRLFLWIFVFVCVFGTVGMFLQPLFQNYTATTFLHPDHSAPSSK
T3 sequence (P04757 whole entry): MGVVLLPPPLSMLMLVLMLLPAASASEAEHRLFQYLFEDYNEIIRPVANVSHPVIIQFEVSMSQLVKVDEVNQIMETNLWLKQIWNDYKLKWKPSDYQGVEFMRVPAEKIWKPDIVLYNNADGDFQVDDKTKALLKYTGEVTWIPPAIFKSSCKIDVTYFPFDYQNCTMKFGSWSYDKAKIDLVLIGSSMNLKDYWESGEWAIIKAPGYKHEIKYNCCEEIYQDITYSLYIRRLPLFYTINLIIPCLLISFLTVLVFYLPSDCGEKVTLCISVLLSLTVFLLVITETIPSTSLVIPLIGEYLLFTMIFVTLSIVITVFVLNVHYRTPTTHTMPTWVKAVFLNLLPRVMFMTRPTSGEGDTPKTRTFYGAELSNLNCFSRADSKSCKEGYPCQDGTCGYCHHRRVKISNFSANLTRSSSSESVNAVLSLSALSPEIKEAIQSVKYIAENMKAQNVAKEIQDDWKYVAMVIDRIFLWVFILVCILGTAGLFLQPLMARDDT
T3 sequence (P12392 whole entry): as the sequence (P12392 whole entry) above

## C[N+](C)(C)Cc1c2n(c3ccccc13)Cc1c(C[N+](C)(C)C)c3ccccc3n1C2.[I-].[I-]
[1]
  Ki: 8.3 µM
  pKi: 5.08
[2]
  Ki: > 100 µM
  pKi: < 4
[3]
  Ki: 7.2 µM
  pKi: 5.14
[4]
  IC50: > 100 µM
  pIC50: < 4
[5]
  Ki: 1.1 µM
  pKi: 5.94
[6]
  Ki: 22 µM
  pKi: 4.66
tsA201 [7]
  Activity: inactive
[8]
  Ki: 7.6 µM
  pKi: 5.12
cells; read-out: IC50
  IC50: > 100 µM
cells; read-out: pIC50 (converted)
  IC50: > 100 µM
tsA201 [9]
  Activity: inactive
[10]
  Ki: 15 µM
  pKi: 4.82
[11]
  Ki: > 100 µM
  pKi: < 4
tsA201 [12]
  Activity: inactive
[13]
  Ki: > 100 µM
[13]; read-out: Ki
  Ki: > 100 µM
[14]; read-out: Ki
  Ki: 1.3 µM
[14]; read-out: pKi (converted)
  Ki: 1.26 µM
[15]
  Ki: 4.42 µM
  pKi: 5.35
[16]
  pIC50: < 4
  IC50: > 100 µM
[17]
  Ki: 0.43 µM
  pKi: 6.37
[18]
  Ki: 5.2 µM
  pKi: 5.28
[19]
  Ki: 6 µM
  pKi: 5.22
[20]
  Ki: 5.1 µM
  pKi: 5.29
[21]
  Ki: 2.4 µM
  pKi: 5.61
[22]
  Ki: 6.3 µM
  pKi: 5.2
[23]
  Ki: > 100 µM
  pKi: < 4
[24]; hek293
  pIC50: < 4
[24]; read-out: IC50
  IC50: > 100 µM
tsA201 [25]
  Activity: inactive
[26]; read-out: Ki
  Ki: 2.4 µM
[26]; read-out: pKi (converted)
  Ki: 2.51 µM
tsA201 [27]
  Activity: inactive
[28]; read-out: IC50
  IC50: 30 µM
[28]; read-out: pIC50 (converted)
  IC50: 100 µM

## COc1ccc(C[N+]23CC[C@@H]4[C@@H]5/C(=C\N6c7ccccc7[C@@]78CC[N+]9(Cc%10ccc(OC)c(OC)c%10)CC%10=CCO[C@H]([C@@H]([C@H]67)[C@H]%10C[C@@H]89)N5c5ccccc5)[C@@H](C[C@@H]42)/C(=C\CO)C3)cc1OC.[Cl-].[Cl-] (stereo partly drawn)
[2]
  Ki: 100 µM
[4]
  IC50: > 100 µM
  pIC50: < 4
cells; read-out: IC50
  IC50: > 100 µM
cells; read-out: pIC50 (converted)
  IC50: > 100 µM
[11]
  Ki: > 100 µM
  pKi: < 4
[13]
  pKi: < 4
[13]; read-out: Ki
  Ki: > 100 µM
[14]; read-out: Ki
  Ki: 0.2 µM
[14]; read-out: pKi (converted)
  Ki: 0.2 µM
[16]
  IC50: 30 µM
[23]
  Ki: > 100 µM
  pKi: < 4
[24]; read-out: IC50
  IC50: 100 µM
[24]; read-out: pIC50 (converted)
  IC50: 31.6 µM
[26]; read-out: Ki
  Ki: 0.27 µM
[26]; read-out: pKi (converted)
  Ki: 0.251 µM
[28]; read-out: IC50
  IC50: 2.6 µM
[28]; read-out: pIC50 (converted)
  IC50: 2.63 µM

## C=CC[N+]12CC[C@@]34c5ccccc5N5/C=C6/[C@H]7C[C@H]8[C@@]9(CC[N@@+]8(CC=C)C/C7=C/CO)c7ccccc7N(/C=C(/[C@@H](C[C@@H]31)/C(=C\CO)C2)[C@H]54)[C@@H]69 (stereo partly drawn)
[2]
  Ki: > 100 µM
  pKi: < 4
[4]
  IC50: > 100 µM
  pIC50: < 4
cells; read-out: IC50
  IC50: > 100 µM
cells; read-out: pIC50 (converted)
  IC50: > 100 µM
[11]
  Ki: 3.2 µM
[13]
  pKi: < 4
[13]; read-out: Ki
  Ki: > 100 µM
[14]; read-out: Ki
  Ki: 1.1 µM
[14]; read-out: pKi (converted)
  Ki: 1 µM
[16]
  pIC50: < 4
  IC50: > 100 µM
[23]
  Ki: > 100 µM
  pKi: < 4
[24]; read-out: IC50
  IC50: 18 µM
[24]; read-out: pIC50 (converted)
  IC50: 15.8 µM
[26]; read-out: Ki
  Ki: 2.1 µM
[26]; read-out: pKi (converted)
  Ki: 2 µM
[28]; read-out: IC50
  IC50: 4.1 µM
[28]; read-out: pIC50 (converted)
  IC50: 4.07 µM

## C=CC[N+]12CC[C@@H]3[C@@H]4[C@@H]5[C@@H](OCC=C(C1)[C@@H]5C[C@@H]32)N1c2ccccc2[C@@]23CC[N+]5(CC=C)CC6=CCO[C@H]([C@@H]([C@H]12)[C@H]6C[C@@H]35)N4c1ccccc1.[Br-].[Br-] (stereo partly drawn)
[2]
  Ki: 100 µM
[4]
  IC50: > 100 µM
  pIC50: < 4
cells; read-out: IC50
  IC50: > 100 µM
cells; read-out: pIC50 (converted)
  IC50: > 100 µM
[11]
  Ki: > 100 µM
  pKi: < 4
[13]
  pKi: < 4
[13]; read-out: Ki
  Ki: > 100 µM
[14]; read-out: Ki
  Ki: 0.03 µM
[14]; read-out: pKi (converted)
  Ki: 0.0316 µM
[16]
  IC50: 100 µM
[23]
  Ki: > 100 µM
  pKi: < 4
[24]; read-out: IC50
  IC50: 100 µM
[26]; read-out: Ki
  Ki: 0.066 µM
[26]; read-out: pKi (converted)
  Ki: 0.0631 µM
[28]; read-out: IC50
  IC50: 0.28 µM
[28]; read-out: pIC50 (converted)
  IC50: 0.282 µM
